As a reminder, the IC50 is the midpoint of a concentration-inhibition curve.

In ChEMBL document CHEMBL3774312, “5-Substituted 3-isopropyl-7-[4-(2-pyridyl)benzyl]amino-1(2)H-pyrazolo[4,3-d]pyrimidines with anti-proliferative activity as potent and selective inhibitors of cyclin-dependent kinases” (Eur J Med Chem, 2016) one finds Activity and IC50 data, which are given here for 1 compound.

The test system of assay [1] is HCT-116. Kind of assay: Induction of apoptosis in human HCT116 cells assessed as PARP1 cleavage incubated for 24 hrs by immunoblotting analysis. In kind it is functional, cell-based. Put shortly: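 HCT-116 cells were treated with different doses for 24 h and harvested into Laemmli buffer. Proteins were separated by SDS-PAGE and blotted to nitrocellulose. Membranes were probed overnight with primary antibodies (anti-PARP F-2, anti-Mcl-1 S-19, anti-p53 DO-1), then with peroxidase secondaries. Bands were detected by ECL with a CCD camera, with tubulin as loading control.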
A general note: Immunoblotting shows a protein as a band on a membrane.

The target in assay [2] is Serine/threonine-protein kinase pim-1 (Homo sapiens) (UniProt P11309). Put plainly: Inhibition of recombinant PIM1 (unknown origin) assessed as residual activity at 1 uM relative to control.
The target of assay [3] is Serine/threonine-protein kinase Nek6 (Homo sapiens) (UniProt Q9HC98). Put plainly: Inhibition of recombinant NEK6 (unknown origin) assessed as residual activity at 1 uM relative to control.
In assay [4] the target is Serine/threonine-protein kinase Chk2 (Homo sapiens) (UniProt O96017). Kind of assay: Inhibition of recombinant CHK2 (unknown origin) assessed as residual activity at 1 uM relative to control.
For assay [5], the target named is Vascular endothelial growth factor receptor (Homo sapiens) (UniProt P17948+P35916+P35968). Kind of assay: Inhibition of recombinant VEGFR (unknown origin) assessed as residual activity at 1 uM relative to control. In kind it is protein assay.
The target in assay [6] is Rho-associated protein kinase 2 (Homo sapiens) (UniProt O75116). Put plainly: Inhibition of recombinant ROCK2 (unknown origin) assessed as residual activity at 1 uM relative to control.
Assay [7] can be described thus: (§1) Cytotoxicity against human HCT116 cells assessed as reduction in cell viability after 72 hrs by calcein AM staining based fluorescence assay. It counts as functional. As to conditions: HCT-116, 72 h. Put shortly: (§2)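 Cells were grown in DMEM with 10% FBS, penicillin and streptomycin at 37 °C in 5% CO2. Three doses were tested in triplicate for 72 h. Live cells were read by Calcein AM fluorescence at 485/538 nm.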

The test system of assay [8] is HCT-116. The description is as §1. In kind it is functional. Put shortly:
as §2

The target of assay [9] is Insulin-like growth factor 1 receptor (Homo sapiens) (UniProt P08069). Kind of assay: Inhibition of recombinant IGF1R (unknown origin) assessed as residual activity at 1 uM relative to control.
Assay [10] concerns G-361. Kind of assay: Induction of apoptosis in human G361 cells assessed as caspase7 activation using Ac-DEVD-AMC as substrate at 5 times IC50 preincubated for 24 hrs followed by substrate addition measured after 3 hrs by fluorescence assay. In kind it is functional, cell-based.
Assay [11] deals with Dual specificity tyrosine-phosphorylation-regulated kinase 1A (Homo sapiens) (UniProt Q13627). Kind of assay: Inhibition of recombinant DYRK1A (unknown origin) assessed as residual activity at 1 uM relative to control.
The target of assay [12] is Mitogen-activated protein kinase 8 (Homo sapiens) (UniProt P45983). Put plainly: Inhibition of recombinant JNK1 (unknown origin) assessed as residual activity at 1 uM relative to control.

The structures appear in SMILES notation. The source made the active and inactive calls. No cut-off for these calls is given here.

Chain of Serine/threonine-protein kinase pim-1 (Homo sapiens) (P11309 whole entry, looked up): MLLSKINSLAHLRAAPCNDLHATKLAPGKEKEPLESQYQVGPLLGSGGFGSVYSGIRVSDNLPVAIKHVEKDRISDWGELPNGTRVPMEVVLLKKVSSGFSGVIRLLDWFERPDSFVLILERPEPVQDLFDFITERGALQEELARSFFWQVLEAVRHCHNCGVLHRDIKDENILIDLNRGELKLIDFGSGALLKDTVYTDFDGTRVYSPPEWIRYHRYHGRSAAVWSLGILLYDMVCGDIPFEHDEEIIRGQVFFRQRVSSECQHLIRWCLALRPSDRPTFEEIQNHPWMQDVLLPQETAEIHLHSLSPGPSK
Chain of Vascular endothelial growth factor receptor (Homo sapiens) (P17948 whole entry, looked up): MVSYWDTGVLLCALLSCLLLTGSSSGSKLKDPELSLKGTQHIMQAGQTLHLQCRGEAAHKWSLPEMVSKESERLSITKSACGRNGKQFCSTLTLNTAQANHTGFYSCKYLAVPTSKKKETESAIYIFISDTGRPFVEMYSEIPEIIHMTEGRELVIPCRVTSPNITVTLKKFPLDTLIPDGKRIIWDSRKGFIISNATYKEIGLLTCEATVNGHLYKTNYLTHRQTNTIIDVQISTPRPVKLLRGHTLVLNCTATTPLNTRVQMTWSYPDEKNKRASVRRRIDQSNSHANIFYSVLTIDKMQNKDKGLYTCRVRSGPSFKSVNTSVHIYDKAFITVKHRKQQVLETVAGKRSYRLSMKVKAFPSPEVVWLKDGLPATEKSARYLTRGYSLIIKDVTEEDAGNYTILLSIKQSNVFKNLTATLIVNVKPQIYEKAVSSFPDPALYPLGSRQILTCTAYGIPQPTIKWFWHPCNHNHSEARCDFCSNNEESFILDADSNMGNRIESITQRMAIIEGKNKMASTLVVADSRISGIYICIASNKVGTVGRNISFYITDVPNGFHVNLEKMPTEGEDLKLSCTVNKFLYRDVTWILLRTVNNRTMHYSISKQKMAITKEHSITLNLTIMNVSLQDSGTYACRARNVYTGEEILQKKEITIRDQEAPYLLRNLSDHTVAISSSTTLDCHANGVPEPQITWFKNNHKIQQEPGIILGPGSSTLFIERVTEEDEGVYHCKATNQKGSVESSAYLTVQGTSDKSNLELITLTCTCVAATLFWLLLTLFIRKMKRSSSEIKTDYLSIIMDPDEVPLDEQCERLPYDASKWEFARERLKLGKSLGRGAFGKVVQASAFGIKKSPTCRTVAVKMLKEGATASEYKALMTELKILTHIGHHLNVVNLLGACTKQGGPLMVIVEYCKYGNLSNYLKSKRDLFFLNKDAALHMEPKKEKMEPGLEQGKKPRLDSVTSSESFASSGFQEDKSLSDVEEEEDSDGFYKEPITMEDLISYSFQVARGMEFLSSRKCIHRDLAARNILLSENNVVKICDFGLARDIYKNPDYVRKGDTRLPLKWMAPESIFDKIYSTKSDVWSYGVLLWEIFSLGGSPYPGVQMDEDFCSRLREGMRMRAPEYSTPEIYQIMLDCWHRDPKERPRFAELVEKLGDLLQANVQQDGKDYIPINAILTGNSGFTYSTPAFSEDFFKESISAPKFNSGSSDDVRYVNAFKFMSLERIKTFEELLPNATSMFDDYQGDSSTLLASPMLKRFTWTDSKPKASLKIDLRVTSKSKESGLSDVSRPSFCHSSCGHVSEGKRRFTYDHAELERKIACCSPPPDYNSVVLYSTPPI
Chain of Vascular endothelial growth factor receptor (Homo sapiens) (P35916 whole entry, looked up): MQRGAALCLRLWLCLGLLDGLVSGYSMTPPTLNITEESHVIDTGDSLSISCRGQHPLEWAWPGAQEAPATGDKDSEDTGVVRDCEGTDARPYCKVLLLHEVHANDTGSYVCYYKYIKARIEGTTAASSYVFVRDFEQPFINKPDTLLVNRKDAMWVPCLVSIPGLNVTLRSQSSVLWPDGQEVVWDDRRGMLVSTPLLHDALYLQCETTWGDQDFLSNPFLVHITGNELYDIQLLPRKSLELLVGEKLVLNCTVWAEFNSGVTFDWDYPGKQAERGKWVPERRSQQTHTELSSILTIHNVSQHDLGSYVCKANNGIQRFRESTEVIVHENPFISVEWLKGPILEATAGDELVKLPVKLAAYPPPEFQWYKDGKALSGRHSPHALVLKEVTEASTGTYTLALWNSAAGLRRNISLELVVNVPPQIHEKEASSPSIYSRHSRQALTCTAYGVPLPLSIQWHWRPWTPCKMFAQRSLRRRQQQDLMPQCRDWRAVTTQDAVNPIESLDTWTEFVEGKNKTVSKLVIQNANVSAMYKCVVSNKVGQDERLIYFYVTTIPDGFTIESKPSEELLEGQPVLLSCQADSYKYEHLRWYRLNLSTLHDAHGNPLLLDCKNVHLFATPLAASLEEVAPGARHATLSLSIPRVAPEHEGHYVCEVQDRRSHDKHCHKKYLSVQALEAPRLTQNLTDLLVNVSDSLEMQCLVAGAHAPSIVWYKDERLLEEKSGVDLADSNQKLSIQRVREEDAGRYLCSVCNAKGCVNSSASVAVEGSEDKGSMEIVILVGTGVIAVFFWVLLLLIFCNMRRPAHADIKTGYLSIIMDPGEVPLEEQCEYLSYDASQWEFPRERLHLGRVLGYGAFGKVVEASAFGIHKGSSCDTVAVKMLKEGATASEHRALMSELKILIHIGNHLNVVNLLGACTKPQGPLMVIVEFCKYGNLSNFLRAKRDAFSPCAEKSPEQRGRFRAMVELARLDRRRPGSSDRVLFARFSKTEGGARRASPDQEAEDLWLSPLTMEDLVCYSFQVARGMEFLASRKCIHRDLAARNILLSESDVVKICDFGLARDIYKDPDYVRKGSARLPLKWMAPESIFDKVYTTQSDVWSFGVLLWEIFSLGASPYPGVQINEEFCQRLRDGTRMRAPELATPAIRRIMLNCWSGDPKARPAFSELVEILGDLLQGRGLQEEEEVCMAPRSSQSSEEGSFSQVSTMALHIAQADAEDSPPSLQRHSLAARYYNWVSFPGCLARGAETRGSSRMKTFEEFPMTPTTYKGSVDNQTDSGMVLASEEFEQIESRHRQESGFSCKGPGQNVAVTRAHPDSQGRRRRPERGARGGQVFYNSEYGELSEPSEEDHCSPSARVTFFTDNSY
Chain of Vascular endothelial growth factor receptor (Homo sapiens) (P35968 whole entry, looked up): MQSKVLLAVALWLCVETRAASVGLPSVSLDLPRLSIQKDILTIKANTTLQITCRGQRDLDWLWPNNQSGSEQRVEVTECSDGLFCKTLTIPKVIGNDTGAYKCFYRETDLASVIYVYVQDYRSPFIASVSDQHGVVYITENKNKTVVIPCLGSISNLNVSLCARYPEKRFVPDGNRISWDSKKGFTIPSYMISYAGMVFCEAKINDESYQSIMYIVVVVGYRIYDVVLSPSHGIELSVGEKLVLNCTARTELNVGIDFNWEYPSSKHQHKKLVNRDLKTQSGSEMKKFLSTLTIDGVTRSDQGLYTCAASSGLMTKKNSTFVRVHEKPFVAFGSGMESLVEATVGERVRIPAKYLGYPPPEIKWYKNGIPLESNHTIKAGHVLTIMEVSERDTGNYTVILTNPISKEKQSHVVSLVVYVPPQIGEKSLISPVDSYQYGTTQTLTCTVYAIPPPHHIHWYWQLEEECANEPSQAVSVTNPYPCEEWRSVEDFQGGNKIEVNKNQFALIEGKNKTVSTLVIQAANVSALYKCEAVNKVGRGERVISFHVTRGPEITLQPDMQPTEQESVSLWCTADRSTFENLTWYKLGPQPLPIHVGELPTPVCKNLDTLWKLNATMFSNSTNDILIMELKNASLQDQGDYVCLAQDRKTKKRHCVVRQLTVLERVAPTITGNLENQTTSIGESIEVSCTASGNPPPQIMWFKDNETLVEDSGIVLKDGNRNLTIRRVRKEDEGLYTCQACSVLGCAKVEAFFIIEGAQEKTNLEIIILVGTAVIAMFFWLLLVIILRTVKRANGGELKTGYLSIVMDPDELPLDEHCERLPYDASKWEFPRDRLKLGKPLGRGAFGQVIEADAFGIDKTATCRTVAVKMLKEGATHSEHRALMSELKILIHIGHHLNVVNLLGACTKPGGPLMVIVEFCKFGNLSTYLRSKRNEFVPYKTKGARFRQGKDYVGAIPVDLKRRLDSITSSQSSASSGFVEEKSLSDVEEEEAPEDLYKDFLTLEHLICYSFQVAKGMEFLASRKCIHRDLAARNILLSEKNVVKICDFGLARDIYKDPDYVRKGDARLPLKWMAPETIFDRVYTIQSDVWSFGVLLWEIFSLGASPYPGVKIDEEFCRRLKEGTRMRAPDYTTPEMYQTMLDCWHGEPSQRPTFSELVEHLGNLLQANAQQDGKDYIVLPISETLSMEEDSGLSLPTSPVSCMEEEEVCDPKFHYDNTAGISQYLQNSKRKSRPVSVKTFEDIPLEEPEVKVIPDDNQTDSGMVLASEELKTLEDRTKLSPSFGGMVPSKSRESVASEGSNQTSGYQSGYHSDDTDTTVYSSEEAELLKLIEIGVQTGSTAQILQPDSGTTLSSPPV
Chain of Serine/threonine-protein kinase Nek6 (Homo sapiens) (Q9HC98 whole entry): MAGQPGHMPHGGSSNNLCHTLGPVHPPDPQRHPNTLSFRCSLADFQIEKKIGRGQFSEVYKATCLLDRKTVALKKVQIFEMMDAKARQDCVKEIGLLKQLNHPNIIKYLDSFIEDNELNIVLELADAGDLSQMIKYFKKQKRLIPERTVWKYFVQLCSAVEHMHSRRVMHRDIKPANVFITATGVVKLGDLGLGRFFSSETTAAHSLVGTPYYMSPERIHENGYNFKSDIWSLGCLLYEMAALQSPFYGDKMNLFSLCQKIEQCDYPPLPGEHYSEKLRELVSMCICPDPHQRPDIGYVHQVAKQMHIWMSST

Turning to `CC(O)CNc1nc(NCc2ccc(-c3ccccn3)cc2)c2[nH]nc(C(C)C)c2n1` (configuration not stated), the Activity result in [1] was “Dose-dependent effect”; in assay [2], more than 100%; in assay [3], 85%; in assay [4] it was 79%; in [5] it was more than 100%; in assay [6], more than 100%. The Activity result is “Dose-dependent effect” in assay [8], more than 100% in [9], 60% in assay [11] and 93% in assay [12]. In assay [7], the IC50 is 87 nM. Moreover, in assay [10], the result was Active.
